Cneo AK release = Cryptococcus neoformans cell lysis inducers, primary screen, AK release luminescence, single concentration | C. neoformans lysis, adenylate kinase release luminescence, 4 h; normalised: neutral wells 0, clomiphene wells 100 | lysis activity, % at 15 µM | 0.2% of 360,000 active | AID 651654, 2012;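 active = mean lysis activity across replicates of at least 80%, whatever share of replicates individually reach that level; inactive = mean lysis activity below 80%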
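Schedule: static 4 h at 37 °C with compound, 1 h detection; system: C. neoformans cells; benchmarks: Clomiphene as positive control; buffer or medium: fresh YPD medium; measure: luminescence rise reflecting yeast cell lysis; measured by: luminescent adenylate kinase detection reagent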
PGC1a acetyl inh = inhibitors of PGC1a acetylation signal, primary screen, cell-based, U2OS, AlphaScreen, inhibitor mode. 0.17% of 350,000 active. inhibition, % at 15.6 µM. AlphaScreen anti-acetyl-lysine; with virally co-expressed GCN5 acetyltransferase;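 active = every replicate shows inhibition of at least 40%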;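 note: 0% = neutral control wells and 100% = positive control wells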
Vif imaging = HIV Vif self-association inhibitors, primary screen, imaging, HEK293T, single point; 0.35% of 340,000 active; HEK293T cells, Vif self-association by quenched fluorescence, 24 h; inhibition, % at 7.49 µM; in the data active = inhibition above about 50%, passing the limit was not always enough
FGF22 binding = binders of human FGF22 protein, primary screen, FGF22 synaptogenesis inhibitor project, biophysical, thermal shift, single point. recombinant FGF22 thermal shift, SYPRO orange fluorescence; percent of sucrose octasulfate shift, DMSO zero. activity (Tm shift, normalised), % at 9.99 µM. 1.5% of 340,000 active;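 active = mean Tm shift, scaled 0 neutral to 100 positive control, at about 1.3% or above, every replicate too, limit read from the data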
Target sequence (Q9HCT0 whole entry, looked up): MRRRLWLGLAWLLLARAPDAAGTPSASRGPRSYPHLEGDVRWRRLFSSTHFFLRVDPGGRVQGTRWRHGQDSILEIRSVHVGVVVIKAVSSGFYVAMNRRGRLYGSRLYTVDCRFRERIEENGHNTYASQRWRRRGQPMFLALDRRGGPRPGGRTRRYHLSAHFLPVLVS
PglD inh = C. jejuni PglD acetyltransferase inhibitors, primary screen, biochemical, DTNB colorimetric, single point. purified PglD enzyme, DTNB colorimetric CoA detection. inhibition, % at 12.5 µM. 0.098% of 360,000 active. AID 602405, 2012; in the data active = inhibition above about 16%, passing the limit was not always enough
rRNA inh HTS = reduced GFP signal of wild-type E. coli, primary screen, bacterial rRNA inhibitor project, GFP/RFP fluorescence, OD600, single point. GFP signal change (wild-type ribosome), % (no concentration beside the values). E. coli WT GFP vs humanized-ribosome RFP mutants, 24 h; stronger effect = lower value; DMSO median 0, no signal -100. AID 720706, 2013. 1.6% of 350,000 active;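 active = significant combined selectivity score with lowered wild-type GFP, culture density cut under 30%, mutant RFP and density less affected; inactive = any of these conditions unmet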
An asterisk follows results filed as active; nt = no result shown; ! = repeats disagree. Hits are enriched below; roughly 2.9% of the tested compounds scored in any of these assays.

SMILES | Cneo AK release | PGC1a acetyl inh | Vif imaging | FGF22 binding | PglD inh | rRNA inh HTS
CN(CC(=O)NC(=O)NCc1ccccc1)Cc1cccc(Cl)c1Cl | -3 | 6 | -5 | 0 | -1 | -38*
CCOc1ccc(N(CC(=O)NC(C(C)C)C(C)C)S(=O)(=O)c2ccc(OC)c(OC)c2)cc1 | nt | nt | -10 | 0 | nt | -30*
COc1ccc(S(=O)(=O)Nc2ccc3c(c2)[C@H]2C[C@H](CC(=O)O)O[C@@H](CO)[C@H]2O3)cc1 | -1 | 0 | nt | 0 | -2 | 1
CC1CC(C)CN(C(=O)COC(=O)CCC(=O)c2cccs2)C1 (stereo not drawn) | 0 | -10 | -1 | 44* | 2 | 1
COC(=O)CC1(c2ccccc2)C(=O)c2ccccc2C1=O | -5 | -1 | 8 | 0 | 0 | -17
C[C@H]1CN([C@@H](C)CO)C(=O)c2cc(-c3cccc(C#N)c3)cnc2O[C@@H]1CN(C)Cc1ccccc1 | 0 | -2 | nt | 0 | -4 | 1
COc1cc2ccccc2cc1C(=O)Nc1ccc(Cl)cn1 | 0 | nt | 84* | 0 | -2 | nt
CO[C@@H]1CN(C)C(=O)c2cc(NS(=O)(=O)c3ccc(C)cc3)ccc2OC[C@H](C)NC[C@@H]1C | -1 | -22 | nt | 0 | 0 | 2
O=C(NCCCn1ccnc1)Nc1ccc(Cl)cc1 | nt | 3 | 12 | nt | nt | nt
C[C@@H]1CCCCO[C@@H](CN(C)CC2CC2)[C@@H](C)CN([C@H](C)CO)C(=O)c2cc(NS(C)(=O)=O)ccc2O1 | -3 | 7 | nt | 0 | 6 | 1
CC(C)(C)OC(=O)N1CCC(c2c(C(=O)NCC3CCN(C4CCCC4)C3)cnn2-c2ccc(F)cc2)CC1 (stereo not drawn) | -1 | nt | 60* | 0 | -1 | -7
COc1ccccc1CNCC(=O)Nc1cc(S(=O)(=O)N2CCCCCC2)ccc1Cl | nt | 9 | -6 | 0 | nt | -31*
CN1[C@H](CO)[C@@H]2c3ccccc3N(C(=O)c3ccc(F)cc3)C[C@@H]21 | -2 | -2 | nt | 0 | 0 | 5
Cc1cccc(NC(=O)CN2C(=O)N/C(=C/c3ccc(-c4cccc(C(=O)O)c4C)o3)C2=O)c1 | -25 | 2 | 15 | 43* | 2 | 13
CCOC(=O)C1(Cc2ccccc2Cl)CCN(Cc2csc(C(C)=O)c2)CC1 | -1 | 0 | 4 | 0 | -2 | -23*
CCN(C(=O)COC(=O)c1cc(-c2cccs2)nc2ccccc12)C1CCS(=O)(=O)C1 (stereo not drawn) | nt | 4 | 7 | 0 | nt | -23*
CSC1=NC(=O)/C(=C/c2ccc(SC)cc2)S1 | nt | nt | 0 | 43* | nt | -22
O=C(Nc1ccccc1N1CCOCC1)C1(c2ccc(Cl)cc2)CCC1 | nt | 41* | 5 | 0 | nt | -29
O=C1CC(N2CCCCC2)C(=O)N1c1ccccc1 (stereo not drawn) | 1 | -10 | 3 | nt | -2 | nt
CN(C)C(=O)c1cccc(-c2ccc(C3[C@H]4CNC[C@@H]3N4Cc3cc(F)ccc3F)cc2)c1 (stereo partly drawn) | nt | nt | nt | nt | nt | 3
O=C(CN1CCCC1)NCC(=O)Nc1ccc(F)cc1 | -1 | -1 | 3 | 0 | 2 | 9
O=C(NCCCCc1ccccc1)c1cccc(NC(=O)C2CCCCC2)c1 | 1 | -14 | 1 | 0 | 1 | -30*
COC(=O)[C@]1(Cc2ccccc2)N[C@H](CN(C)C(=O)NC(C)C)[C@@H]2C(=O)N(Cc3ccccc3)C(=O)[C@@H]21 | -3 | 1 | -10 | 1 | 2 | 11
CN(c1cccc(NC(=O)CN(c2cccc(F)c2)S(C)(=O)=O)c1)S(C)(=O)=O | -2 | nt | 5 | 43* | -1 | 25
CC1CN(c2ncc(/C=N/NC(=O)c3ccccc3O)s2)CC(C)O1 (stereo not drawn) | 0 | 21 | 8 | 0 | -2 | -31*
SMILES | Cneo AK release | PGC1a acetyl inh | Vif imaging | FGF22 binding | PglD inh | rRNA inh HTS
O=C(C[C@H]1CC[C@H](NC(=O)c2ccccc2)[C@@H](CO)O1)Nc1ccc(-c2ccccc2)cc1 | -2 | 5 | nt | 0 | -1 | -3
N#Cc1nc(-c2ccco2)oc1NCc1ccco1 | -2 | -10 | -6 | nt | 6 | nt
O=C(NC1CCS(=O)(=O)C1)c1cccc(S(=O)(=O)N2CCCC2)c1 (stereo not drawn) | 1 | -6 | -40 | 43* | 2 | 7
COc1ccc(C(=O)N[C@H](C(=O)NCc2ccc(C)cc2)C(C)C)cc1 | 3 | nt | 6 | 0 | 4 | 8
COc1ccc(-c2cc(C(=O)Nc3ccc(OC)c(OC)c3)no2)cc1 | 0 | 38 | -4 | 0 | -1 | 10
CCOC(=O)N1CCN(C(=O)COc2cccc3c2CCN(Cc2ccccc2F)C3=O)CC1 | nt | nt | 1 | 0 | nt | nt
CC(C)(C)C1CCC(=NNc2nc3ccccc3[nH]2)CC1 (stereo not drawn) | nt | 6 | 1 | nt | nt | -23*
C[C@H](CO)N1C[C@H](C)[C@@H](CN(C)Cc2ccccc2)Oc2ncc(Br)cc2C1=O | 2 | 6 | nt | 0 | -2 | 9
CN1C(=O)c2cc(NC(=O)NCc3ccccc3)ccc2OC[C@H]2O[C@H](CC(=O)O)CC[C@H]21 | 7 | -2 | nt | 0 | -1 | 4
CC(C)CC#Cc1cnc2c(c1)C(=O)N([C@H](C)CO)C[C@H](C)[C@H](CN(C)Cc1ccccc1)O2 | nt | 2 | nt | nt | nt | 6
CCc1nnc(NS(=O)(=O)c2ccc(NC(=O)c3cccc(Br)c3)cc2)s1 | -1 | -2 | -4 | nt | -1 | -44
CCCNC(=O)Nc1ccc2c(c1)C(=O)N(C)C[C@H](OC)[C@H](C)CN(C(=O)C1CCCCC1)[C@H](C)CO2 | nt | 32 | nt | nt | nt | -1
COc1ccc2c3c(n(C)c2c1)[C@@H](CO)N(C(=O)CN1CCOCC1)CC31CN(C(C)=O)C1 | nt | 10 | nt | 0 | nt | 0
CC1C(=O)Nc2ccccc2N1C(=O)c1ccc(Cl)c(Cl)c1 (stereo not drawn) | -1 | -4 | 16 | 0 | 4 | -27*
S=C(NCc1ccco1)Nc1ccc(Cl)cc1Cl | nt | nt | -3 | 0 | nt | -15

Assay outcomes: PubChem, Broad Institute
